Assay outcomes deposited in PubChem by several laboratories.
STAT3 activator: STAT3 signaling activation; U3A cells, IL-6 STAT3-luciferase reporter, luminescence; 100% = signal with IL-6 EC80 alone; hit rate 0.91% among 190,000; activation (% of control), % at 5.6 µM;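 active = activation above the screen-wide mean of compound activation plus 3 SD, cut at about 130% in these data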;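 also: 0% = background luminescence of wells with medium and substrate only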
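Material: STAT3-luciferase reporter U3A cells; Probe or stimulus: IL-6 (33 ng/mL); Incubation: compound pre-incubation 1 h before IL-6, then 6 h stimulation at 37 °C; Technique: luminescence from STAT3-driven luciferase reporter; Evaluation: % activation versus median of IL-6-stimulated wells; Controls: IL-6-only high control.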
STAT1 inh: inhibitors of IFN-gamma induced STAT1 signaling; hit rate 0.35% among 200,000; NIH 3T3 STAT1-luciferase reporter, luminescence; inhibition, % at 5.5 µM;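 active = inhibition above a set limit, the mean inhibition across all tested compounds plus 3 SD, cut at about 34% in these data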;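 also: 0% = IFN-gamma with DMSO and 100% = IFN-gamma with 300 µM nifuroxazide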
TNF death inh: inhibitors of TNF-alpha induced necroptosis in Jurkat FADD-/- cells; activation (protection from cell death), % at 10 µM; Jurkat FADD-/- TNF necroptosis rescue, ATP luminescence, 24 h; 0 = TNF only, 100 = no-TNF cells; AID 463075; hit rate 0.068% among 220,000;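 active = activation, meaning protection from cell death, of at least 50% relative to plate controls; inactive = activation below 50%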;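 also: necroptosis triggered by 40 ng/mL TNF-alpha added together with compound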
STAT3 inh-1: inhibitors of IL-6 induced STAT3 signaling | U3A cells, IL-6 STAT3-luciferase reporter, luminescence; host cell line lacks STAT1 | hit rate 0.89% among 190,000 | inhibition, % at 5.5 µM;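 active = inhibition above the mean inhibition across all screened compounds plus 3 SD, cut at about 44% in these data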;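 also: 0% = DMSO only wells and 100% = 100 µM nifuroxazide control wells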
zVAD death inh: L929 zVAD cell death inhibition | L929 zVAD necroptosis rescue, ATP luminescence, 24 h; with zVAD 60 µM | viability rescue, % at 10 µM | hit rate 0.38% among 220,000 | AID 1377;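 active = activation, scaled between plate controls, above about 75%, limit read from the data; inactive = activation under that limit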;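 also: 0% = zVAD with DMSO and 100% = DMSO alone without zVAD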
STAT3 inh-2: STAT3 inhibition, confirmation assay; hit rate 45% among 1,200; inhibition, % at 5.7 µM; U3A cells, IL-6 STAT3 luciferase reporter, luminescence; cell line lacks STAT1; shares compounds with STAT3 inh-1;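 active = inhibition above the hit cutoff computed for the primary STAT3 screen, cut at about 44% in these data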;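 also: 0% = IL-6 plus DMSO and 100% = IL-6 plus nifuroxazide control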
NFkB inh STAT3ct: counter-screen for STAT3 inhibitors: NF-kappaB inhibition; shares compounds with STAT3 inh-1; HEK293T NF-kB luciferase reporter, TNF-alpha induced; inhibition, % at 5.7 µM; hit rate 36% among 1,200; AID 1308;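 active = inhibition above the mean of solvent-only control wells plus 3 SD, cutoff set per campaign, cut at about 13% in these data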;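 also: 0% = TNF-alpha with DMSO and 100% = TNF-alpha with MG high control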
STAT1 inh 2: STAT1 inhibition in STAT3 inhibitor counter-screen; shares compounds with STAT3 inh-1; NIH 3T3 STAT1-luciferase reporter, IFN-gamma induced, luminescence; inhibition, % at 5.7 µM; hit rate 27% among 1,200; AID 1317;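 active = inhibition above the mean plus 3 SD of solvent-only control wells, limit set per screening run, cut at about 16% in these data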;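 also: 0% = DMSO with IFN-gamma and 100% = nifuroxazide control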
* hit, by the source's call; . = no result shown. An excerpt weighted towards active compounds, which were near 2.1% of everything screened.

SMILES	STAT3 activator	STAT1 inh	TNF death inh	STAT3 inh-1	zVAD death inh	STAT3 inh-2	NFkB inh STAT3ct	STAT1 inh 2
O=C(O)COc1ccc(-c2nccc(-c3ccccn3)n2)cc1	64	15	0	47*	9	38	15*	0
Cc1ccc(-c2cc3c(N=O)c4ccccc4c-3n[nH]2)cc1	9	33	-12	117*	-2	98*	80*	2
O=C(Nc1ccc(S(=O)(=O)N2CCN(Cc3ccccc3)CC2)cc1)c1cnccn1	36	21	-7	82*	0	75*	25*	23*
O=C(CCn1c(=O)[nH]c2ccsc2c1=O)N1CC(=O)N(CCc2ccccc2)C(=O)C1	100	6	-1	6	1	.	.	.
O=C(NC1=NC2CCCCC2N1)c1ccccc1 (centres undefined)	61	-16	-1	49*	0	22	-18	-59
O=C(NCc1cccnc1)c1c[nH]c2cc3c(cc2c1=O)OCCO3	55	6	-13	60*	0	23	-15	-23
Cc1ccc(C(=O)Nc2ncc(C)s2)o1	93	-41	1	9	60	.	.	.
COc1ccc(NC(=O)C2=Cc3cccc(OC)c3OC2)cc1	95	-17	-2	14	1	.	.	.
O=C(N/N=C/c1ccsc1)c1ccccn1	106	-31	-2	-6	-2	.	.	.
N=c1c2c(n(Cc3ccc(Cl)c(Cl)c3)c3c1CCC3)CCCC2	53	28	-6	61*	0	24	9	25*
Cc1ccc2cccc(NC(=S)NC(=O)c3ccn(C)n3)c2n1	127	7	-2	-30	-1	.	.	.
O=C(Nc1ccc(N2CCN(C(=O)c3ccccc3)CC2)cc1)c1cc2ccccc2o1	50	0	-2	63*	2	59*	14*	-5
CCC(=O)c1ccc(OCc2ccc(C(=O)c3ccccc3)cc2)cc1	62	27	-8	50*	-1	43	8	19*
OCCCc1nc2ccccc2n1CCOc1ccccc1	103	-2	-1	-1	0	.	.	.
Cc1ccc(NC(=O)N2CCCC(c3nc(-c4ccc(F)cc4)no3)C2)cc1 (centres undefined)	.	.	1	.	0	.	.	.
O=C(/C=C/c1ccc(Cl)cc1Cl)Nc1cccc(S(=O)(=O)NC2=NCCC2)c1	57	22	2	52*	3	33	6	-5
CCN(CC)c1ccc(Nc2nc(N3CCOCC3)c3ccccc3n2)cc1	61	20	-12	49*	0	41	9	15
Cc1ccccc1C(=O)NC(=S)Nc1ccc(Cc2ccncc2)cc1	96	-8	1	3	1	.	.	.
CCCN(c1ccc(C(C)C)cc1)S(=O)(=O)c1c(C)noc1C	105	7	0	-5	-1	.	.	.
O=[N+]([O-])c1ccc(O)c(C=Nc2ccc3c(c2)OCCO3)c1	64	-12	1	44*	0	-21	-16	-41
Cc1ccc(N2C(=O)c3ccccc3C2O)nc1 (centres undefined)	40	2	-14	74*	0	44*	8	-21
CCn1c(COc2ccccc2)nnc1SCC(=O)CC(=O)Nc1ccccc1OC	116	-1	-3	-10	0	.	.	.
Cc1nn(C(=O)c2cccs2)c(N)c1-c1ccccc1	105	-65	0	-6	69	.	.	.
Oc1ccc(Br)cc1-c1ccn[nH]1	109	7	2	-5	1	.	.	.
CNC1=C(N(C(C)=O)c2ccc(Br)cc2)C(=O)c2ccccc2C1=O	59	28	-11	49*	15	53*	31*	41*
CC(=O)N1c2ccccc2C(C)(C)C2CCC(C)CC21 (centres undefined)	103	2	-1	-2	1	.	.	.
